Published values gathered from unrelated publications.
Lines come from different studies, so protocols differ.
Target: Protein kinase C eta type (PRKCH, Homo sapiens, UniProt P24723)

Cc1ccc(C(=O)NCc2ccsc2)cc1C#Cc1cn(C(C)C)c2ncnc(N)c12
activity vs control (enzyme activity, inhibitor; 1 µM): 118%

CCN(CC)c1ccc(C2=NNC(=O)CC2C)cc1[N+](=O)[O-] (stereo not shown)
remaining activity (enzyme activity, inhibitor; 10 µM): 105%

COc1cc(Cl)c(C(=O)N[C@@H](CN[C@H]2CC[C@@H](N)CC2)Cc2ccc(C#N)cc2)cc1-c1ccc(CN[C@H](C)c2ccc(C)cc2)o1
remaining activity (enzyme activity, inhibitor; 1 µM): 104%

O=C(Nc1cnn(-c2csc(C(=O)NC3COC3)c2)c1)Nc1c(F)cccc1Cl
remaining activity (enzyme activity, inhibitor; 5 µM): 99%

CC(C)(O)[C@H]1CC[C@H](Nc2ccc3ncc(-c4cccc(C(F)(F)F)c4)n3n2)CC1
remaining activity (enzyme activity, inhibitor; 1 µM): 97.2%

Cn1cncc1C1=CN(c2ncnc3[nH]cnc23)CCS1
inhibition (enzyme activity, inhibitor, radiometric; 2 µM): 83.6%

CN1CCN(c2cnc3c(C4CCN(C(=O)c5ccc(OC(F)(F)F)cc5N)CC4)ncnc3c2)CC1
remaining binding (cell-free assay, competition with immobilised ligand; 1 µM): 86%

Cc1ccc(C(=O)Nc2ccc(CN3CCN(C)CC3)c(C(F)(F)F)c2)cc1C#Cc1cnc2cccnn12
remaining activity (enzyme activity; 23.5 nM): 91%

Nc1ncnc2occ(-c3ccc(NC(=O)Nc4cc(C(F)(F)F)ccc4F)cc3)c12
remaining signal (cell-free assay; 20 µM): 64%

COc1cc2ncnc(Nc3ccc(Oc4ccccc4)c(C)c3C)c2cc1OC
inhibition (enzyme activity, inhibitor; 1 µM): 5%

Cn1cnc(Br)c1C1=CN(c2ncnc3[nH]cnc23)CCS1
inhibition (enzyme activity, inhibitor, radiometric; 2 µM): 91.8%

CCS(=O)(=O)c1cc2cc(C[C@](O)(CC(C)(C)c3ccc(F)cc3C(N)=O)C(F)(F)F)[nH]c2cn1
remaining binding (cell-free assay, competition with immobilised ligand; 1 µM): 94%

O=C(Nc1cnn(-c2csc(C(=O)NC3COC3)c2)c1)Nc1ccccc1Cl
remaining activity (enzyme activity, inhibitor; 5 µM): 103%

CCCOc1ccc([C@H]2[C@H](C(=O)O)[C@@H](c3ccc4c(c3)OCO4)CN2CC(=O)Nc2c(CC)cccc2CC)cc1
remaining binding (cell-free assay, competition with immobilised ligand; 1 µM): 100%

Cc1cnc(NC2CCOCC2)nc1-n1cnc(C(=O)NC(CN)c2cc(F)cc(Cl)c2)c1 (stereo not shown)
remaining activity (enzyme activity, inhibitor, radiometric; 1 µM): 100%

CNC(=O)Nc1ccc2c(c1)[C@@]1(CC2)OC(=O)N(CC(=O)N(Cc2ccc(F)cc2)[C@@H](C)C(F)(F)F)C1=O
remaining binding (cell-free assay, competition with immobilised ligand; 1 µM): 87%

Cc1ccc(NC(=O)c2ccc(C)c(C(F)(F)F)c2)cc1C#Cc1nn(C2CCC(O)CC2)c2ncnc(N)c12 (stereo not shown)
remaining signal (cell-free assay; 10 µM): 72%

CNC(=O)c1ccc(Nc2ncc(C(F)(F)F)c(NCc3nccnc3N(C)S(C)(=O)=O)n2)cc1
remaining binding (cell-free assay, competition with immobilised ligand; 0.1 µM): 86%

CCN(CC)CCNC(=O)c1c(C)[nH]c(/C=C2\C(=O)Nc3ccc(F)cc32)c1C
inhibition (enzyme activity, inhibitor; 10 µM): 4%
